This note sets out measurements from the array DNA melting data of Ke et al. (doi:10.1101/2024.01.08.574731).

A short description of data set [1]: folding enthalpy; higher = less favourable; fluorescence melt of hairpins on a sequencing array, two-state fit. To be noted: sodium 0.088 M. In short, it runs like this:
(§1)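 Library hairpins on a sequenced MiSeq flow cell carried annealed Cy3 and quencher oligos, and their Cy3 fluorescence was imaged in 50 mM Na-HEPES pH 8.0 with 25 mM NaCl, in 2.5 °C steps up to 60 °C. Signals were normalised to Cy3 before quenching and to control constructs. Melting temperature and folding enthalpy were obtained from bootstrapped two-state fits, combined by inverse-variance weighting across four replicates, and the fitted temperatures were then raised by 9.35 °C to match UV melts.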

The nature of data set [2]: melting temperature; fluorescence melt of hairpins on a sequencing array, two-state fit, raised by 9.35 °C to match UV melts. Particulars: sodium 0.088 M. In short, it runs like this: as §1

For the sequence AAAACGAAAGTTTT (((((....))))), in data set [1], the folding enthalpy was -14.8 kcal/mol. In addition, the Tm in data set [2] amounted to 47.3 °C.
The matching figures for AAACAGAAATGTTT (((((....))))): -11.4 kcal/mol and 25.3 °C.
AAACGGAAACGTTT (((((....))))): the folding enthalpy in data set [1] was -21.3 kcal/mol. Also, the Tm in data set [2] came to 45.1 °C.
With AAACTGAAAAGTTT (((((....))))), in data set [1], the folding enthalpy was -13.4 kcal/mol. Besides, the Tm in data set [2] stood at 33.6 °C.
Take AACATGAAAATGTT (((((....))))): the folding enthalpy in data set [1] is -14.7 kcal/mol. The Tm in data set [2] was 33.6 °C.
For AACCGGAAACGGTT (((((....))))), in that order: -19.8 kcal/mol and 50 °C.
For AAGCAGAAATGCTT (((((....))))), in that order: -16.8 kcal/mol and 42.1 °C.
On to AAGTGGAAACACTT (((((....))))), for which the folding enthalpy in data set [1] was -19.6 kcal/mol. Also, the Tm in data set [2] came to 42 °C.
Consider AATCGGAAACGATT (((((....))))), for which the folding enthalpy in data set [1] is -22.9 kcal/mol. Moreover, in data set [2], the Tm came to 44.5 °C.
The matching figures for AATGCGAAAGCATT (((((....))))): -15.3 kcal/mol and 64.9 °C.
The matching figures for AATTCGAAAGAATT (((((....))))): -14.3 kcal/mol and 43.3 °C.
For ACACTGAAAAGTGT (((((....))))), in that order: -23.4 kcal/mol and 47.4 °C.
With ACCGAGAAATCGGT (((((....))))), the folding enthalpy in data set [1] was -18.3 kcal/mol. For the same sequence, the Tm in data set [2] was found to be 49.5 °C.
The matching figures for ACCTAGAAATAGGT (((((....))))): -11.8 kcal/mol and 36.8 °C.
ACCTCGAAAGAGGT (((((....))))): the folding enthalpy in data set [1] is -19.9 kcal/mol. Further, in data set [2], the Tm was 59.5 °C.
As for ACGTAGAAATACGT (((((....))))), in data set [1], the folding enthalpy is -19.9 kcal/mol. In addition, the Tm in data set [2] was found to be 37.9 °C.
For the sequence ACGTTGAAAAACGT (((((....))))), the folding enthalpy in data set [1] is -20.2 kcal/mol. Besides, the Tm in data set [2] is 47.1 °C.
In the case of AGAACCAGAAATGGTTCT (((((((....))))))), the folding enthalpy in data set [1] is -31.4 kcal/mol. For the same sequence, the Tm in data set [2] is 55.2 °C.
For AGAACGAAAGTTCT (((((....))))), in that order: -19.9 kcal/mol and 53.1 °C.
Regarding AGAATGAAAATTCT (((((....))))), in data set [1], the folding enthalpy is -10.8 kcal/mol. Moreover, the Tm in data set [2] was found to be 25.9 °C.
For AGAGGGAAACCTCT (((((....))))), the folding enthalpy in data set [1] was -16.6 kcal/mol. Further, the Tm in data set [2] was 43.4 °C.
For AGCTAGAAATAGCT (((((....))))), in that order: -14.9 kcal/mol and 41.3 °C.
For AGGGAGAAATCCCT (((((....))))), in that order: -18.6 kcal/mol and 42 °C.
For the sequence AGGTCGAAAGACCT (((((....))))), the folding enthalpy in data set [1] is -22.1 kcal/mol. In data set [2], the Tm was 67.4 °C.
The matching figures for AGTAGGAAACTACT (((((....))))): -16.9 kcal/mol and 33.2 °C.
The matching figures for AGTGAGAAATCACT (((((....))))): -15.7 kcal/mol and 38.5 °C.
The matching figures for AGTTGGAAACAACT (((((....))))): -19.9 kcal/mol and 43.2 °C.
With AGTTTGAAAAAACT (((((....))))), the folding enthalpy in data set [1] is -12.1 kcal/mol. Besides, the Tm in data set [2] is 33 °C.
The matching figures for ATAGCGAAAGCTAT (((((....))))): -15.9 kcal/mol and 54 °C.
The matching figures for ATCACGAAAGTGAT (((((....))))): -25.6 kcal/mol and 54.8 °C.
In the case of ATCAGGAAACTGAT (((((....))))), the folding enthalpy in data set [1] was -16.5 kcal/mol. The Tm in data set [2] amounted to 40.6 °C.
The matching figures for ATCTCGAAAGAGAT (((((....))))): -20.9 kcal/mol and 51.1 °C.
On to ATGCAGAAATGCAT (((((....))))), for which the folding enthalpy in data set [1] was -24.1 kcal/mol. Besides, in data set [2], the Tm was determined as 46.2 °C.
For ATGGAGAAATCCAT (((((....))))), in that order: -14.6 kcal/mol and 36 °C.
In the case of ATTACGAAAGTAAT (((((....))))), the folding enthalpy in data set [1] is -17.5 kcal/mol. In addition, the Tm in data set [2] came out at 44.4 °C.
For ATTCAGAAATGAAT (((((....))))), in that order: -11.5 kcal/mol and 29.3 °C.
For the sequence CAAATGAAAATTTG (((((....))))), the folding enthalpy in data set [1] is -12.8 kcal/mol. In data set [2], the Tm worked out at 32.8 °C.
Take CAACCCGAAAGGCTTG (((.((....)).))): the folding enthalpy in data set [1] was -16 kcal/mol. Further, the Tm in data set [2] was 30.2 °C.
Consider CAAGTGAAAACTTG (((((....))))), for which the folding enthalpy in data set [1] was -23.7 kcal/mol. Besides, in data set [2], the Tm came to 42.9 °C.
For CACCGGAAACGGTG (((((....))))), in that order: -30 kcal/mol and 60.5 °C.
Regarding CACTGGAAACAGTG (((((....))))), the folding enthalpy in data set [1] is -26.7 kcal/mol. In data set [2], the Tm came out at 50.7 °C.
In the case of CAGAAGAAATTCTG (((((....))))), in data set [1], the folding enthalpy is -12.7 kcal/mol. For the same sequence, in data set [2], the Tm came to 33.8 °C.
As to CAGAGGAAACTCTG (((((....))))), in data set [1], the folding enthalpy is -21.1 kcal/mol. Moreover, the Tm in data set [2] stood at 45 °C.
For the sequence CAGATGAAAATCTG (((((....))))), the folding enthalpy in data set [1] is -22.9 kcal/mol. For the same sequence, in data set [2], the Tm came to 44.4 °C.
For CAGCGGAAACGCTG (((((....))))), in that order: -20.8 kcal/mol and 69.3 °C.
Regarding CATCGGAAACGATG (((((....))))), the folding enthalpy in data set [1] was -25.8 kcal/mol. Besides, the Tm in data set [2] came out at 53.5 °C.
Turning to CATTCGAAAGAATG (((((....))))), the folding enthalpy in data set [1] was -23.2 kcal/mol. Moreover, the Tm in data set [2] came out at 49.7 °C.
For CCACAGAAATGTGG (((((....))))), in that order: -18.5 kcal/mol and 50.5 °C.
The matching figures for CCAGAGAAATCTGG (((((....))))): -19.2 kcal/mol and 44.4 °C.
In the case of CCATCGAAAGATGG (((((....))))), the folding enthalpy in data set [1] is -23.3 kcal/mol. The Tm in data set [2] was 60.5 °C.
Take CCCTTGAAAAAGGG (((((....))))): the folding enthalpy in data set [1] was -16.9 kcal/mol. For the same sequence, the Tm in data set [2] came to 47.2 °C.
Consider CCTATGAAAATAGG (((((....))))), for which the folding enthalpy in data set [1] is -14.2 kcal/mol. Further, in data set [2], the Tm was 41.2 °C.
Consider CCTGAGAAATCAGG (((((....))))), for which, in data set [1], the folding enthalpy was -19.4 kcal/mol. For the same sequence, the Tm in data set [2] stood at 44.8 °C.
With CCTGGGAAACCAGG (((((....))))), the folding enthalpy in data set [1] is -19.5 kcal/mol. For the same sequence, the Tm in data set [2] worked out at 55 °C.
Turning to CCTGTGAAAACAGG (((((....))))), the folding enthalpy in data set [1] is -17 kcal/mol. For the same sequence, the Tm in data set [2] turned out to be 51.6 °C.
Take CGAAACGGAAACGTTCG (((.(((....)))))): the folding enthalpy in data set [1] is -25.9 kcal/mol. Also, in data set [2], the Tm was found to be 45 °C.
For CGAACCGGAAACGGTCG (((.(((....)))))), in that order: -23 kcal/mol and 51.4 °C.
The matching figures for CGAACGGAAACGTACTCG ((((((....)))..))): -5.58 kcal/mol and 15 °C.
The matching figures for CGAACGGAAACGTGTTCG ((((((....)))..))): -26.7 kcal/mol and 42.6 °C.
Consider CGAACTCGGAAACGATCG (((..(((....)))))), for which the folding enthalpy in data set [1] is -16.3 kcal/mol. The Tm in data set [2] came out at 22.9 °C.
For the sequence CGAATCGGAAACGACTCG (((.(((....))).))), the folding enthalpy in data set [1] was -36.2 kcal/mol. Besides, in data set [2], the Tm was determined as 42.1 °C.
With CGAATGCGGAAACGCTCG (((..(((....)))))), the folding enthalpy in data set [1] is -15.3 kcal/mol. The Tm in data set [2] came to 37.2 °C.
For CGACACGGAAACGTTCG (((.(((....)))))), in that order: -35 kcal/mol and 42 °C.
For CGACCGGAAACGGCATCG ((((((....)))..))), in that order: -14.8 kcal/mol and 30 °C.
For CGACCGGAAACGGGGTCG ((((((....)))..))), in that order: -28.8 kcal/mol and 48.6 °C.
In the case of CGACCGGAAACGGTTCG ((((((....))).))), in data set [1], the folding enthalpy is -20.1 kcal/mol. For the same sequence, the Tm in data set [2] was found to be 49.2 °C.
CGAGACGGAAACGTATCG (((.(((....))).))): the folding enthalpy in data set [1] was -34.6 kcal/mol. The Tm in data set [2] turned out to be 52.1 °C.
For CGAGACGGAAACGTGTCG (((.(((....))).))), in that order: -37.6 kcal/mol and 52.1 °C.
The matching figures for CGAGAGCGGAAACGCTCG (((..(((....)))))): -18.5 kcal/mol and 58.4 °C.
As for CGAGATCGGAAACGATCG (((..(((....)))))), the folding enthalpy in data set [1] was -20 kcal/mol. Also, the Tm in data set [2] came out at 51.6 °C.
For CGAGCCGGAAACGGTCG (((.(((....)))))), in that order: -27.3 kcal/mol and 48.6 °C.
For CGAGCGGAAACGCATCG ((((((....))).))), in that order: -20.9 kcal/mol and 48.5 °C.
Take CGAGCGGAAACGCATTCG ((((((....)))..))): the folding enthalpy in data set [1] was -14.8 kcal/mol. In data set [2], the Tm came to 33.1 °C.
On to CGAGCGGAAACGCCGTCG ((((((....)))..))), for which the folding enthalpy in data set [1] is -15.5 kcal/mol. In addition, the Tm in data set [2] was 55 °C.
For CGAGCGGAAACGCGCTCG ((((((....)))..))), in that order: -26.4 kcal/mol and 68.5 °C.
The matching figures for CGAGCGGAAACGCTCTCG ((((((....)))..))): -8.45 kcal/mol and 40.5 °C.
The matching figures for CGAGGTCGGAAACGATCG (((..(((....)))))): -21 kcal/mol and 41.2 °C.
